The nature of series [1]: Metabolic stability in human liver microsomes assessed as half life at 1 uM. In kind it is ADME, Microsome. In short, it runs like this:
(§1)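 Compound in 100 mM sodium phosphate, pH 7.4, with 0.1 mg/mL human liver microsomes and 5 mM MgCl2. Preincubated 10 min at 37 °C, then started with NADPH (15 mM stock). Run in duplicate, with NADPH-free controls. Sampled at 0–60 min and quenched in ice-cold acetonitrile with internal standard. Quantified by HPLC-UV; % remaining relative to 0 min gave t1/2, and scaled Clint in L/min/kg.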
(In general: Liver microsomes are a subcellular fraction often used to study metabolism.)

Another series deals with H9. Put plainly: Reduction in cell viability of human H9 cells. In kind it is cell-based.
In series [2] the test system is Human immunodeficiency virus 1. Put plainly: Antiviral activity against HIV1 3B replication in H9 cells. The class given is functional, organism-based. The note with it: Human immunodeficiency virus 1, 3B.
The nature of series [3]: Therapeutic index, ratio of IC50 for human H9 cells to EC50 for HIV1 3B. The class given is cell-based. The note with it: read-out: Ratio IC50/EC50.
The test system of the next series is Liver microsomes. The series is described as follows: Intrinsic clearance in human liver microsomes at 1 uM. In kind it is ADME, Microsome. Put shortly:
as §1

Each structure is given as a SMILES string.

As a reminder, the half-life is the time needed for the level to fall by half in the phase considered. For orientation: IC50 means the concentration needed to halve the response being measured. A low value points to higher potency. For orientation: EC50 means the concentration at which the effect is half-maximal. A lower EC50 goes with greater potency. In the case of `Cc1cc(=O)oc2c3c(c(O)cc12)OC(C)(C)[C@H](OC(=O)C12CCC(C)(C(=O)O1)C2(C)C)[C@@H]3OC(=O)C12CCC(C)(C(=O)O1)C2(C)C` (some centres undefined), the half-life at 1 µM in series [1] came out at 3.1 min. Further, in the series with H9, the IC50 was over 38 µM. The compound also registered an EC50 in series [2] of 1.5 µM. The selectivity ratio in series [3] was over 25. For the same compound, the clearance in the series with Liver microsomes was found to be 2300 mL/min/kg.

In the series on H9, `Cc1cc2c(c3oc(=O)cc(O)c13)[C@@H](OC(=O)C13CCC(C)(C(=O)O1)C3(C)C)[C@@H](OC(=O)C13CCC(C)(C(=O)O1)C3(C)C)C(C)(C)O2` (some centres undefined) displayed an IC50 of 14 µM. The same compound yielded an EC50 in series [2] of 1.2 µM. The selectivity ratio in series [3] came out at 12.

In turn, `CC1(C)Oc2ccc3c(O)cc(=O)oc3c2[C@@H](OC(=O)C23CCC(C)(C(=O)O2)C3(C)C)[C@H]1OC(=O)C12CCC(C)(C(=O)O1)C2(C)C` (some centres undefined) had an IC50 with H9 of over 40 µM. In series [2], it took 15 µM to reach a half-maximal effect (EC50). Besides, the selectivity ratio in series [3] was over 3.

For `Cc1cn([C@H]2C[C@H](N=[N+]=[N-])[C@@H](CO)O2)c(=O)[nH]c1=O` [ZIDOVUDINE], the half-maximal inhibitory concentration (IC50) in the series on H9 is 1900 µM. The compound further yielded a 50% effective concentration (EC50) in series [2] of 0.05 µM. In series [3], the selectivity ratio came out at 38000.

Regarding `Cc1c(O)c2ccc3c(c2oc1=O)[C@@H](OC(=O)C12CCC(C)(C(=O)O1)C2(C)C)[C@@H](OC(=O)C12CCC(C)(C(=O)O1)C2(C)C)C(C)(C)O3` (some centres undefined), the half-life at 1 µM in series [1] was found to be 3.5 min. The IC50 in the series on H9 was 31 µM. The same compound had a concentration giving a half-maximal response (EC50) in series [2] of 2.1 µM. Further, the selectivity ratio in series [3] is 15. In the series on Liver microsomes, this compound returned a clearance of 2000 mL/min/kg.

As for `Cc1cc(=O)oc2c3c(ccc12)NC(C)(C)[C@H](OC(=O)C12CCC(C)(C(=O)O1)C2(C)C)[C@@H]3OC(=O)C12CCC(C)(C(=O)O1)C2(C)C` (some centres undefined), in series [1], the half-life at 1 µM worked out at 9.6 min. Also, the 50% inhibitory concentration (IC50) in the series with H9 is over 32 µM. The compound further returned a half-maximal effective concentration (EC50) in series [2] of 0.77 µM. Moreover, the selectivity ratio in series [3] was over 42. The clearance in the series on Liver microsomes is 700 mL/min/kg.

Take `Cc1cc(=O)oc2c3c(ccc12)OC(C)(C)[C@H](OC(=O)C12CCC(C)(C(=O)O1)C2(C)C)[C@@H]3OC(=O)C12CCC(C)(C(=O)O1)C2(C)C` (some centres undefined): in series [1], the half-life at 1 µM was 3.4 min. In the series on H9, this compound yielded an IC50 of over 10 µM. In addition, the EC50 in series [2] amounted to 0.02 µM. For the same compound, in series [3], the selectivity ratio is over 500. In the series with Liver microsomes, the clearance was 2000 mL/min/kg.

(Values after ChEMBL document CHEMBL1139794, “Anti-AIDS agents 66: syntheses and anti-HIV activity of phenolic and aza 3',4'-di-O-(-)-camphanoyl-(+)-cis-khellactone (DCK) derivatives” (Bioorg Med Chem, 2007).)
